Source: ChEMBL document CHEMBL4610124, “Novel Thienopyrimidine Inhibitors of Leishmania N-Myristoyltransferase with On-Target Activity in Intracellular Amastigotes” (J Med Chem, 2020)

Legend:
[1] = Inhibition of Leishmania donovani NMT using p60 SRC(2 to […]) as substrate by CPM dye based fluorescence assay
[2] = biological target: T1, Glycylpeptide N-tetradecanoyltransferase 1 (Homo sapiens, UniProt P30419); assay type: ADME
T1 sequence (P30419 whole entry): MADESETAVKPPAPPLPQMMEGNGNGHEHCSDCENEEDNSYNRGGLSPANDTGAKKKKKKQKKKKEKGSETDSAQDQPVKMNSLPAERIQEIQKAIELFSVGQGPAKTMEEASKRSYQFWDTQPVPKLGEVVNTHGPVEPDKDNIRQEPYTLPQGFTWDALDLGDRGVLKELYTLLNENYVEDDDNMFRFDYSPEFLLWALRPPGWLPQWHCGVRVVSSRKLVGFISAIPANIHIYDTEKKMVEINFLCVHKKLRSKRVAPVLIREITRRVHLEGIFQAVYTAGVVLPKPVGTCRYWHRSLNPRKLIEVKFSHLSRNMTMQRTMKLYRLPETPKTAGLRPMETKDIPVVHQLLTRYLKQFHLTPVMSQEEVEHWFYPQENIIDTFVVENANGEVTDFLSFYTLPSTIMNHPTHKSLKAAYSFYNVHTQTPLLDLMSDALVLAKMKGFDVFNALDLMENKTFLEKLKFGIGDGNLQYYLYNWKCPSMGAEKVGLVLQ

[3] = tested on: human NMT1 versus Leishmania donovani NMT; assay: Selectivity ratio of IC50 for human NMT1 to IC50 for Leishmania donovani NMT; assay type: toxicity; details: read-out: Ratio IC50
Outline: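 Ratio of IC₅₀ for HsNMT1 to IC₅₀ for LdNMT. Both were measured in a fluorogenic CPM assay, in which coenzyme A released by acyl transfer is detected with the thiol-reactive dye CPM.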

[4] = Inhibition of Leishmania major NMT using p60 SRC(2 to […]) as substrate by CPM dye based fluorescence assay
[5] = tested on: Leishmania donovani; assay: Antileishmanial activity against Leishmania donovani MHOM/ET/67/HU3 intracellular amastigotes measured after 72 hrs by alamar blue dye based fluorescence assay; assay type: functional, organism-based; details: MHOM/ET/67/HU3, 72 h
Outline: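 Ex vivo L. donovani LV9 amastigotes, kept by serial passage in Rag-2−/− mice, isolated from infected spleens by homogenization and saponin lysis. Plated at 4 × 10⁵ per well in RPMI with 20% heat-inactivated FCS, adenine, 20 mM MES (pH 5.5), hemin, biopterin and biotin.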

[6] = tested on: Leishmania donovani; assay: Effect on total NMT expression in Leishmania donovani MHOM/ET/67/HU3 intracellular amastigotes after 12 hrs in presence of YnMyr by Western blot analysis; assay type: ADME, organism-based
Outline: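 Amastigotes from spleens of Rag-2−/− mice, isolated by saponin lysis, seeded at 7.5 × 10⁷/mL in RPMI/10% FCS with inhibitor for 1 h at 37 °C. Then resuspended in fresh medium with inhibitor plus YnMyr (50 μM final) for 12 h. Lysates were click-labelled and run on SDS-PAGE, then immunoblotted with anti-LdNMT antibody.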

Compound: COc1ccc2nc(N(C)CCCN(C)C)nc(N(C)CCC#N)c2c1
- IC50 [1]: 1.8 µM
- IC50 [2]: > 100 µM
- selectivity ratio [3]: > 56

Compound: CCN(C)c1nc(N(C)CCCN(C)C)nc2ccc(S(=O)(=O)Nc3c(C)nn(C)c3C)cc12
- IC50 [1]: 0.23 µM
- IC50 [2]: 1.1 µM
- selectivity ratio [3]: 4.6

Compound: CCN1CCC(N(C)c2nc(N(C)CCC#N)c3ccccc3n2)CC1
- IC50 [1]: 0.97 µM
- IC50 [4]: 0.95 µM
- EC50 [5]: > 50 µM

Compound: CCN(C)c1nc(N(C)CCCN(C)C)nc2ccsc12
- IC50 [4]: 13 µM
- IC50 [2]: > 100 µM
- selectivity ratio [3]: > 8

Compound: CN(CCCN(C)c1nc(N(C)CCC#N)c2sccc2n1)Cc1ccccc1
- IC50 [1]: > 100 µM

Compound: CC(=O)N(C)CCN(C)c1nc(N(C)CCCN(C)C)nc2ccsc12
- IC50 [1]: > 100 µM
- IC50 [2]: > 100 µM

Compound: CN1CCC(N(C)c2nc(N(C)CCC#N)c3cc(Br)ccc3n2)CC1
- IC50 [1]: 0.95 µM
- IC50 [2]: > 100 µM
- selectivity ratio [3]: > 20

Compound: CN(C)CCCN(C)c1nccc(N(C)CCC#N)n1
- IC50 [1]: > 100 µM
- IC50 [2]: > 100 µM

Compound: CN(c1nc(N2CCC[C@H]2CC#N)c2sccc2n1)C1CCNCC1
- IC50 [1]: 0.21 µM
- IC50 [2]: 1.6 µM
- selectivity ratio [3]: 7.8

Compound: CN(CCC#N)c1nc(N(C)C2CCNC2)nc2cc(C(C)(C)C)sc12 (stereo unspecified)
- IC50 [1]: 5.5 µM
- IC50 [2]: > 100 µM
- selectivity ratio [3]: > 18
- EC50 [5]: 21 µM

Compound: CN1CCC(N(C)c2nc(N(C)CCC#N)c3sccc3n2)CC1
- IC50 [1]: 0.34 µM
- IC50 [4]: 0.2 µM
- IC50 [2]: 5.7 µM
- Activity [6]: Non-Toxic

Compound: CN(C)CCCN(C)c1nc(N(C)CCC#N)c2sc(C(C)(C)C)cc2n1
- IC50 [1]: 0.36 µM
- IC50 [4]: 0.16 µM
- EC50 [5]: 37 µM

Compound: CC(C)CN(C)CCCN(C)c1nc(N(C)CCC#N)c2sccc2n1
- IC50 [1]: > 100 µM

Compound: CN1CCC(N(C)c2nc(N(C)CCC#N)c3sc(C(C)(C)C)cc3n2)CC1
- IC50 [1]: 0.046 µM
- IC50 [4]: 0.042 µM
- IC50 [2]: 0.55 µM

Compound: CN1CCC(N(C)c2nc(N(C)CCC#N)c3cc(Br)ccc3n2)C1 (stereo unspecified)
- IC50 [1]: 5.5 µM
- IC50 [2]: > 100 µM
- selectivity ratio [3]: > 18

Compound: COc1ccc2c(N(C)CCC#N)nc(N(C)CCCN(C)C)nc2c1
- IC50 [1]: 9.5 µM

Compound: Cc1ccccc1-c1ccc2nc(N(C)CCCN(C)C)nc(N(C)CCC#N)c2c1
- IC50 [1]: 0.67 µM
- IC50 [2]: > 100 µM
- selectivity ratio [3]: > 150

Compound: CN(C)CCCN(C)c1nc(N(C)CCCO)c2sccc2n1
- IC50 [4]: 40 µM
- EC50 [5]: > 50 µM

Compound: CN(CCC#N)c1nc(N(C)C2CCN(Cc3ccccc3)CC2)nc2ccsc12
- IC50 [1]: 27 µM

Compound: CN1CCN(c2nc(N(C)CCC#N)c3sccc3n2)CC1
- IC50 [1]: 30 µM

Compound: CN(CCC#N)c1nc(N(C)C2CCN(Cc3ccccc3)C2)nc2cc(C(C)(C)C)sc12 (stereo unspecified)
- IC50 [1]: 7.8 µM

Compound: CN1CCC(N(C)c2nc(N(C)CCC#N)c3sc(C(C)(C)C)cc3n2)C1 (stereo unspecified)
- Activity [6]: Non-Toxic

Compound: COc1ccc2nc(N(C)C3CCN(C)CC3)nc(N(C)CCC#N)c2c1
- IC50 [1]: 0.5 µM
- IC50 [2]: > 100 µM
- selectivity ratio [3]: > 200

Compound: CN(C)CCCN(C)c1nc(N(C)CCC#N)c2cccnc2n1
- IC50 [1]: 2.4 µM
- IC50 [2]: > 100 µM
- selectivity ratio [3]: > 42

Compound: CC(C)CN1CCC(N(C)c2nc(N(C)CCC#N)c3sccc3n2)CC1
- IC50 [1]: 4 µM
- IC50 [2]: > 100 µM
- selectivity ratio [3]: > 25

Compound: CN1CCC(N(C)c2nc(N3CCC[C@H]3CC#N)c3sccc3n2)CC1
- IC50 [1]: 0.15 µM
- IC50 [2]: > 100 µM
- selectivity ratio [3]: > 660
- EC50 [5]: 19 µM

Compound: CCN(C)c1nc(N(C)C2CCN(Cc3ccccc3)CC2)nc2ccsc12
- IC50 [1]: > 100 µM

Compound: COC[C@@H]1CCCN1c1nc(N(C)C2CCNCC2)nc2ccsc12
- IC50 [1]: 4.3 µM
- IC50 [2]: 5 µM
- selectivity ratio [3]: 1.2

Compound: CCN(C)c1nc(N(C)C2CCN(C)CC2)nc2ccsc12
- IC50 [4]: 0.73 µM
- IC50 [2]: 7.9 µM
- EC50 [5]: > 50 µM

Compound: CN(C)CCCN(C)c1nc(N(C)CCC#N)c2cc(Br)ccc2n1
- IC50 [1]: 0.35 µM
- EC50 [5]: 17 µM

Compound: CN(CCC#N)c1nc(N(C)C2CCN(Cc3ccccc3)C2)nc2ccsc12 (stereo unspecified)
- IC50 [1]: > 100 µM

Compound: CN(C)CCCN(C)c1nc(N(C)CCC#N)c2sccc2n1
- IC50 [1]: 0.15 to 0.59 µM
- IC50 [4]: 2.7 µM
- IC50 [2]: > 100 µM
- selectivity ratio [3]: > 170
- EC50 [5]: > 50 µM

Compound: CN(CCCO)c1nc(N(C)CCC#N)c2sccc2n1
- IC50 [1]: > 100 µM

Compound: COC[C@@H]1CCCN1c1nc(N(C)C2CCN(C)CC2)nc2ccsc12
- IC50 [1]: 0.87 µM
- IC50 [2]: > 100 µM
- selectivity ratio [3]: > 120
- EC50 [5]: 26 µM

Compound: CNCCCN(C)c1nc(N(C)CCC#N)c2sccc2n1
- IC50 [1]: 5.2 µM

Compound: CN(CCC#N)c1nc(N(C)C2CCOCC2)nc2ccsc12
- IC50 [1]: > 100 µM

Compound: COCCN(C)c1nc(N(C)CCCN(C)C)nc2ccsc12
- IC50 [1]: 44 µM

Compound: CN(C)CCCN(C)c1nc(N(C)CCO)c2sccc2n1
- IC50 [1]: 22 µM
- IC50 [4]: 36 µM

Compound: CCN(C)c1nc(N(C)C2CCNCC2)nc2ccc(S(=O)(=O)Nc3c(C)nn(C)c3C)cc12
- IC50 [2]: 1.7 µM
- selectivity ratio [3]: 5.2

Compound: CN(CCC#N)c1nc(N2CCNCC2)nc2ccsc12
- IC50 [1]: 28 µM

Compound: CN(C)CCCN(C)c1ncc2sccc2n1
- IC50 [1]: > 100 µM

Compound: CCN(C)c1nc(N(C)C2CCN(C)CC2)nc2ccc(S(=O)(=O)Nc3c(C)nn(C)c3C)cc12
- IC50 [1]: 0.2 µM
- IC50 [2]: 2.3 µM
- selectivity ratio [3]: 11

Compound: CN(C)CCCN(C)c1nc(N2CCC[C@H]2CO)c2sccc2n1
- IC50 [4]: 19 µM
- EC50 [5]: > 50 µM

Compound: CN(CCC#N)c1nc(N(C)C2CCNC2)nc2ccccc12 (stereo unspecified)
- IC50 [1]: 5.8 µM
- IC50 [4]: 4.9 µM

Compound: CN(C)CCCN(C)c1nc(N(C)CCC(N)=O)c2sccc2n1
- IC50 [4]: 13 µM
- EC50 [5]: > 50 µM

Compound: CN(C)CCCN(C)c1nc(N(C)CCC#N)c2cc(-c3ccccc3)ccc2n1
- IC50 [1]: 0.39 µM
- IC50 [2]: > 100 µM
- selectivity ratio [3]: > 260

Compound: CN(C)CCCN(C)c1nc(N(C)CCC#N)c2ccccc2n1
- IC50 [4]: 2.1 µM
- EC50 [5]: > 50 µM

Compound: CN(CCC#N)c1nc(N(C)C2CCNCC2)nc2ccccc12
- IC50 [4]: 1.1 µM
- IC50 [2]: > 100 µM
- EC50 [5]: > 50 µM

Compound: COc1ccc(-c2ccc3nc(N(C)CCCN(C)C)nc(N(C)CCC#N)c3c2)c(C)c1
- IC50 [1]: 6.6 µM
- IC50 [2]: > 100 µM
- selectivity ratio [3]: > 15

Compound: CN(CCC#N)c1nc(N(C)C2CCNCC2)nc2ccsc12
- IC50 [1]: 0.5 µM
- IC50 [2]: 11 µM
- selectivity ratio [3]: 22
- EC50 [5]: > 50 µM

Compound: COCCN(C)c1nc(N2CCN(C)CC2)nc2ccsc12
- IC50 [1]: 23 µM

Compound: CN(CCC#N)c1nc(N(C)[C@H]2C[C@H]3CC[C@@H](C2)N3C)nc2ccccc12
- IC50 [1]: 16 µM
- IC50 [4]: 13 µM
- IC50 [2]: > 100 µM
- EC50 [5]: > 50 µM

Compound: CN(CCC#N)c1nc(N(CCO)C2CCNCC2)nc2ccccc12
- IC50 [4]: 8.2 µM

Compound: CN(C)CCCN(C)c1nc(N(C)CCC#N)c2c(ncn2C)n1
- IC50 [1]: > 100 µM
- IC50 [2]: > 100 µM

Compound: CN(C)CCCN(C)c1nc(N(C)CCC(=O)N(C)C)c2sccc2n1
- IC50 [1]: 54 µM
